Data as given in ChEMBL document CHEMBL4229382, “Phenylthiazoles with tert-Butyl side chain: Metabolically stable with anti-biofilm activity” (Eur J Med Chem, 2018).
Converted amounts (≈) assume the structure as drawn.

Legend:
[1] = tested on: Enterococcus faecalis; assay: Bactericidal activity against vancomycin-resistant Enterococcus faecalis ATCC 51299 incubated fo 18 hrs followed by re-plating on tryptic soy agar plates at 37 degC for 18 hrs by broth microdilution assay; format: functional; settings: ATCC 51299, 18 h
[2] = tested on: Staphylococcus aureus; assay: Inhibition of biofilm formation in methicillin-resistant Staphylococcus aureus NRS384 USA300 at 1 time MIC after 24 hrs by crystal violet staining-based spectrophotometric analysis relative to control; set-up: scale not given: the % may be the effect or the level left
[3] = tested on: Staphylococcus aureus; assay: Bactericidal activity against vancomycin-resistant Staphylococcus aureus VRS10 incubated fo 18 hrs followed by re-plating on tryptic soy agar plates at 37 degC for 18 hrs by broth microdilution assay; format: functional; settings: VRS10, 18 h
[4] = tested on: Enterococcus faecium; assay: Antibacterial activity against vancomycin-resistant Enterococcus faecium ATCC 700221 after 18 hrs by broth microdilution assay; format: functional; settings: ATCC 700221, 18 h
Method in brief: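 Broth microdilution: inoculum from 0.5 McFarland suspension diluted to about 5 × 10^5 CFU/mL. Media were cation-adjusted Mueller-Hinton broth for staphylococci, brain heart infusion for E. faecium, and tryptone soya broth for E. faecalis, S. pneumoniae and L. monocytogenes.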

[5] = tested on: Enterococcus faecium; assay: Bactericidal activity against vancomycin-resistant Enterococcus faecium ATCC 700221 incubated fo 18 hrs followed by re-plating on tryptic soy agar plates at 37 degC for 18 hrs by broth microdilution assay; settings: ATCC 700221, 18 h

`CN[C@H](CC(C)C)C(=O)N[C@H]1C(=O)N[C@@H](CC(N)=O)C(=O)N[C@H]2C(=O)N[C@H]3C(=O)N[C@H](C(=O)N[C@H](C(=O)O)c4cc(O)cc(O)c4-c4cc3ccc4O)[C@H](O)c3ccc(c(Cl)c3)Oc3cc2cc(c3O[C@@H]2O[C@H](CO)[C@@H](O)[C@H](O)[C@H]2O[C@H]2C[C@](C)(N)[C@H](O)[C@H](C)O2)Oc2ccc(cc2Cl)[C@H]1O` [VANCOMYCIN] was tested, and the MBC [1] was 64 µg/mL (≈ 44.2 µM), the Activity [2] was 3% and the MBC [3] was greater than 64 µg/mL. For the same compound, the MIC [4] was greater than 64 µg/mL and the MBC [5] was greater than 64 µg/mL.
